molecular target: Mitogen-activated protein kinase 10 (Rattus norvegicus, UniProt P49187); assay: Inhibition of rat c-Jun N-terminal kinase 3
Procedure, shortened: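 GST-JNK3 was preactivated overnight at room temperature with GST-JNKK2 and ATP-γ-S, then dialysed. The enzyme (0.5 µg) was incubated with biotinylated GST-c-Jun (1 µg) and 2 µM ³³P-γ-ATP in 50 mM Tris-HCl pH 8.0, 10 mM MgCl₂, 1 mM DTT and 100 µM NaVO₄ for 120 min at room temperature. Reaction stopped with EDTA; phosphorylation detected by streptavidin SPA beads and scintillation counting. Values from triplicates.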

Mitogen-activated protein kinase 10, sequence (P49187 whole entry): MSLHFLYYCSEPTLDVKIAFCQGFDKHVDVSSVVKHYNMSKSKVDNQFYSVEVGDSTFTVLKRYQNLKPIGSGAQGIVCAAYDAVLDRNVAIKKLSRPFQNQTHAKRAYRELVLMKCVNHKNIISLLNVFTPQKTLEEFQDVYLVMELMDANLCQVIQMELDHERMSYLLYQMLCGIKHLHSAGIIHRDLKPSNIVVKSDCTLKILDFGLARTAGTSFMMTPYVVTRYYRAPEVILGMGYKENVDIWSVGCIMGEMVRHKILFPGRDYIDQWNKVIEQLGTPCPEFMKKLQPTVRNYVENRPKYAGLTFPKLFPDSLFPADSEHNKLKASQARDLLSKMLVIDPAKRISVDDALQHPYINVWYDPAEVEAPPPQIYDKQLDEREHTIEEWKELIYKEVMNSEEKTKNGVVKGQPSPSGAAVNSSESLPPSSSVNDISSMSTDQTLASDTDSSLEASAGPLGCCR

| Compound | IC50 [µM] |
| --- | --- |
| CCOC(=O)C(c1ccnc(Cl)n1)c1nc2ccccc2s1 (stereo not drawn) [[3H-Benzothiazol-(2Z)-ylidene]-(2-chloro-pyrimidin-4-yl)-acetic acid ethyl ester] | > 5 |
| CCCN(CCC)c1nccc(C(C#N)c2nc3ccccc3s2)n1 (stereo not drawn) [[3H-Benzothiazol-(2Z)-ylidene]-(2-dipropylamino-pyrimidin-4-yl)-acetonitrile] | > 5 |
| N#CC(c1ccnc(NCCc2ccccc2)n1)c1nc2ccccc2s1 (stereo not drawn) [[3H-Benzothiazol-(2Z)-ylidene]-(2-phenethylamino-pyrimidin-4-yl)-acetonitrile] | > 5 |
| N#CC(c1ccnc(Cl)n1)c1nc2ccccc2s1 (stereo not drawn) [(2Z)-1,3-benzothiazol-2(3H)-ylidene(2-chloropyrimidin-4-yl)acetonitrile] | 0.25 |
| N#CC(c1ccnc(NCCc2c[nH]cn2)n1)c1nc2ccccc2s1 (stereo not drawn) | 0.08 |
| N#CC(c1cccc(Cl)n1)c1nc2ccccc2s1 (stereo not drawn) [(2Z)-1,3-benzothiazol-2(3H)-ylidene(6-chloropyridin-2-yl)acetonitrile] | > 5 |
| N#CC(c1ccncn1)c1nc2ccccc2s1 (stereo not drawn) [(2Z)-1,3-benzothiazol-2(3H)-ylidene(pyrimidin-4-yl)acetonitrile] | > 5 |
| Cc1cc(C(C#N)c2nc3ccccc3s2)nc(Cl)n1 (stereo not drawn) [(2Z)-1,3-benzothiazol-2(3H)-ylidene(2-chloro-6-methylpyrimidin-4-yl)acetonitrile] | > 5 |
| N#CC(c1nc2ccccc2[nH]1)c1nc(Cl)ncc1Br (stereo not drawn) [(5-Bromo-2-chloro-pyrimidin-4-yl)-(1,3-dihydro-benzoimidazol-2-ylidene)-acetonitrile] | > 5 |

Results, then the compound that gave them:

| IC50 [µM] | Compound |
| --- | --- |
| 0.08 | N#CC(c1ccnc(NCCc2ccc(N)cc2)n1)c1nc2ccccc2s1 (stereo not drawn) [{2-[2-(4-Amino-phenyl)-ethylamino]-pyrimidin-4-yl}-[3H-benzothiazol-(2Z)-ylidene]-acetonitrile] |
| > 5 | Cc1ccc(CCNc2nccc(C(C#N)c3nc4ccccc4s3)n2)cc1 (stereo not drawn) [[3H-Benzothiazol-(2Z)-ylidene]-[2-(2-p-tolyl-ethylamino)-pyrimidin-4-yl]-acetonitrile] |
| > 5 | N#CC(c1ccnc(NCCc2ccc(Cl)c(Cl)c2)n1)c1nc2ccccc2s1 (stereo not drawn) [[3H-Benzothiazol-(2Z)-ylidene]-{2-[2-(3,4-dichloro-phenyl)-ethylamino]-pyrimidin-4-yl}-acetonitrile] |
| > 5 | N#CC(c1ccnc(NCc2nnn[nH]2)n1)c1nc2ccccc2s1 (stereo not drawn) [[3H-Benzothiazol-(2Z)-ylidene]-{2-[(1H-tetrazol-5-ylmethyl)-amino]-pyrimidin-4-yl}-acetonitrile] |
| > 5 | CCCNc1nccc(C(C#N)c2nc3ccccc3s2)n1 (stereo not drawn) [[3H-Benzothiazol-(2Z)-ylidene]-(2-propylamino-pyrimidin-4-yl)-acetonitrile] |
| > 5 | N#CC(c1ccnc(NCCc2cccc(Cl)c2)n1)c1nc2ccccc2s1 (stereo not drawn) [[3H-Benzothiazol-(2Z)-ylidene]-{2-[2-(3-chloro-phenyl)-ethylamino]-pyrimidin-4-yl}-acetonitrile] |
| 0.25 | N#CC(c1ccnc(NCCc2ccccn2)n1)c1nc2ccccc2s1 (stereo not drawn) [[3H-Benzothiazol-(2Z)-ylidene]-[2-(2-pyridin-2-yl-ethylamino)-pyrimidin-4-yl]-acetonitrile] |
| > 5 | N#CC(c1ccnc(NCCc2ccc(Br)cc2)n1)c1nc2ccccc2s1 (stereo not drawn) [[3H-Benzothiazol-(2Z)-ylidene]-{2-[2-(4-bromo-phenyl)-ethylamino]-pyrimidin-4-yl}-acetonitrile] |
| > 5 | N#CC(c1ccnc(NCCc2ccc(F)cc2)n1)c1nc2ccccc2s1 (stereo not drawn) [[3H-Benzothiazol-(2Z)-ylidene]-{2-[2-(4-fluoro-phenyl)-ethylamino]-pyrimidin-4-yl}-acetonitrile] |
